Measured values published in ChEMBL document CHEMBL1157745, “Structure-based discovery of A2A adenosine receptor ligands” (J Med Chem, 2010).
Calls of active or inactive are those of the source. No cut-off for these calls is given here.

Key:
[1] = target: Cruzipain (Trypanosoma cruzi) (UniProt P25779); test: Inhibition of Trypanosoma cruzi cruzain at 10 uM preincubated for 5 mins before substrate addition by spectrophotometry; conditions: in the assay text read “spectrofluorimetry” for “spectrophotometry”
Cruzipain (Trypanosoma cruzi), sequence (P25779 123-467 limits assumed): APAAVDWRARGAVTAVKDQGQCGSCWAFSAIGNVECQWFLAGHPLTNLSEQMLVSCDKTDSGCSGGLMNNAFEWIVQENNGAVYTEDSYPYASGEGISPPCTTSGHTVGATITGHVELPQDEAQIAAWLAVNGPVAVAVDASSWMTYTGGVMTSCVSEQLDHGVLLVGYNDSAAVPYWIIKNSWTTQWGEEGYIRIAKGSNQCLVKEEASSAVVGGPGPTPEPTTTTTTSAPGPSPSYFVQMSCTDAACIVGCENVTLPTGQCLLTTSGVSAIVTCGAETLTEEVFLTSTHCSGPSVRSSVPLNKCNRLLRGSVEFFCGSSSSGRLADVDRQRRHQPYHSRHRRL
How it was run: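 Enzyme (0.8 nM) preincubated with compound 5 min in 100 mM sodium acetate pH 5.5, 5 mM DTT, with and without 0.1% Triton X-100; started with Z-FR-AMC (2.5 μM final, enzyme 0.4 nM final), 0.5% DMSO; fluorescence ex 355/em 460 nm over 5 min; duplicates, DMSO controls.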

Adenosine receptor A2a = Adenosine receptor A2a (Homo sapiens, UniProt P29274); test: Displacement of [3H]CGS21680 from human recombinant adenosine A2A receptor expressed in HEK293 cells after 60 mins by scintillation counting; type: cell-based
Adenosine receptor A2a, sequence (P29274 whole entry): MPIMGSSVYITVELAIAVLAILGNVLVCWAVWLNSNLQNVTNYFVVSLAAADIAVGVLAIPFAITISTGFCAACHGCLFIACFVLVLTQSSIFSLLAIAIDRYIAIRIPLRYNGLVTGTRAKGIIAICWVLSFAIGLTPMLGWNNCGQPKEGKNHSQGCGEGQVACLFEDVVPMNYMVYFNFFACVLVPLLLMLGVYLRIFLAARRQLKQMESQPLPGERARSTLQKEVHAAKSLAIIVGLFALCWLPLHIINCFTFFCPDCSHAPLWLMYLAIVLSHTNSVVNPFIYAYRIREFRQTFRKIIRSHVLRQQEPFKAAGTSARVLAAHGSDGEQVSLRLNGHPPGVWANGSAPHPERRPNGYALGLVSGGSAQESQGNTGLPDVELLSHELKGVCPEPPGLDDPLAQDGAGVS

[2] = Colloidal aggregation at 10 uM by dynamic light scattering assay; type: physicochemical
How it was run: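 Compounds diluted from concentrated DMSO stocks into filtered 50 mM KPi, pH 7.0; particle formation checked by dynamic light scattering with 826.6 nm laser at 100% power, detector angle 90°.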

[3] = target: T1, Adenosine receptor A1 (Homo sapiens) (UniProt P30542); test: Displacement of [3H]R-PIA from human recombinant adenosine A1 receptor expressed in CHO cells at 20 uM after 60 mins by scintillation counting; type: cell-based
T1 sequence (whole entry): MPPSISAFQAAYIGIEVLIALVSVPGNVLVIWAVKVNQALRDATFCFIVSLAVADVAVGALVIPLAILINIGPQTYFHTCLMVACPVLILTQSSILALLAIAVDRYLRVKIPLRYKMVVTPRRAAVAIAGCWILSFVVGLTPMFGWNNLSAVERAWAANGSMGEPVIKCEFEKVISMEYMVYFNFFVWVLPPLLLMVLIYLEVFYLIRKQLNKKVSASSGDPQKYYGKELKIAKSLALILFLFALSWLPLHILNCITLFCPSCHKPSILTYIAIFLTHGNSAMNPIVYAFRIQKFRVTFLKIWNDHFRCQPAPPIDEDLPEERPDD

[4] = target: T2, Adenosine receptor A3 (Homo sapiens) (UniProt P0DMS8); test: Displacement of [125I]I-AB-MECA from human recombinant adenosine A3 receptor expressed in CHO cells at 20 uM after 60 mins by gamma counting
T2 sequence (whole entry): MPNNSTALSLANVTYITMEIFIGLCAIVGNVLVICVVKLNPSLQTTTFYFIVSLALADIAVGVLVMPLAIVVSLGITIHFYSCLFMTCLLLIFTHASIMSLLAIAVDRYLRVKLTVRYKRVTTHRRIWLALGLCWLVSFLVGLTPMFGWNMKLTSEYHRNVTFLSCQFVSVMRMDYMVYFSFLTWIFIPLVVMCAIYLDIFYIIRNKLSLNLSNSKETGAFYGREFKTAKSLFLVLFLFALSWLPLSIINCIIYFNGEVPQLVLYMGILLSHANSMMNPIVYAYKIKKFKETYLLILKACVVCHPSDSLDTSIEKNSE

[5] = Inhibition of beta-lactamase AmpC preincubated for 5 mins before substrate addition by spectrophotometry
How it was run: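 In 50 mM potassium phosphate pH 7.0, 1 nM enzyme incubated 5 min with compound at 10 μM (0.1% DMSO); CENTA added to 92 μM final; absorbance at 405 nm followed for 5 min; duplicates with DMSO controls.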

Homo sapiens [6] = species on record: Homo sapiens; test: Selectivity ratio of Ki for human recombinant adenosine A1 receptor to KI for human recombinant adenosine A2A receptor
Homo sapiens [7] = species on record: Homo sapiens; test: Selectivity ratio of Ki for human recombinant adenosine A3 receptor to KI for human recombinant adenosine A2A receptor

Compound	Activity [1]	Ki (Adenosine receptor A2a) [nM]	Activity [2]	Activity [3] [%]	Activity [4] [%]	inhibition [5]	Ratio Ki (Homo sapiens [6])	Ratio Ki (Homo sapiens [7])
Cc1ccc2nc(Nc3nc(C)cc(C)n3)[nH]c2c1	inactive	1300	Not Active	12	15			
CNc1ccccc1C(=O)/N=C(\N)Nc1nc(C)c2ccccc2n1		8800		15	8			
Cc1cccc(O[C@H](C)C(=O)Nc2nnc(-c3ccccc3)[nH]2)c1			Not Active					
Cc1cccc(O[C@H](C)C(=O)Nc2nc(-c3ccccc3)n[nH]2)c1	inactive					inactive		
NC(=NCCc1c[nH]c2ccccc12)Nc1ncccn1		5900						
Cc1cc(C)nc(NC(N)=NCCc2ccsc2)n1		400						
COc1ccc(-c2cc(=O)[nH]c(Nc3ccccc3)n2)cc1OC		3600		4	37			
N=C(NCCc1c[nH]c2ccccc12)Nc1ncccn1				4	8			
Cc1cccc(Nc2nc3c([nH]2)c(=O)n(C)c(=O)n3C)c1		1200		6	17			
COc1ccc2c(c1)oc1c(-c3ccncc3)c(C#N)c(N)c(C#N)c12	inactive	2700	Not Active	5	28			

More lines, now with the values ahead:

Activity [1]	Ki (Adenosine receptor A2a) [nM]	Activity [2]	Activity [3] [%]	Activity [4] [%]	inhibition [5]	Ratio Ki (Homo sapiens [6])	Ratio Ki (Homo sapiens [7])	Compound
	200	Active						Cc1cc(C)nc(NC(N)=NCCc2c[nH]c3ccc(F)cc23)n1
	400		19	16				Cc1cc(C)nc(NC(=N)NCCc2c[nH]c3ccccc23)n1
			3	21				Cc1cc(C)nc(NC(=N)NCCc2ccsc2)n1
Active			25	18	inactive	50	50	Cc1cc(C)nc(NC(=N)NCCc2c[nH]c3ccc(F)cc23)n1
	900		10	9				COc1ccc(CCNC(=N)Nc2nc(C)cc(C)n2)cc1
	600		5	20				COc1ccc2c(CCNC(=N)Nc3nc(C)cc(C)n3)c[nH]c2c1
